Reference: PMC8248323 (Clinical Pharmacology in Drug Development, 2021)

Assay: Safety assessments in phase 1 DDI studies 004 and 012
Type: in vivo, human
How it was run: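 Two open-label single-site phase 1 studies in healthy adults, morning dosing. Test compound 10 mg was given alone and with a strong CYP3A inhibitor (200 mg) or inducer (600 mg) daily for 20 days, or with a moderate CYP3A inhibitor (400 mg, then 200 mg daily). It was also given daily for 13 days around CYP3A/CYP2B6 probe substrates. All treatment-emergent and serious AEs were recorded, with serum chemistry, hematology and urinalysis.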

[1] = rifampin cohort, N = 15, lemborexant alone days 1‐14, with rifampin days 22‐35

In the case of `Cc1ncc(OC[C@@]2(c3cccc(F)c3)C[C@H]2C(=O)Nc2ccc(F)cn2)c(C)n1` [Lemborexant, (1R,2S)‐2‐{[(2,4‐dimethylpyrimidin‐5‐yl)oxy]methyl}‐2‐(3‐fluorophenyl)‐N‐(5‐fluoropyridin‐2‐yl)cyclopropanecarboxamide], the “subjects who experienced sleep paralysis” value (across the phase 1 studies) is reported as 4 subjects, the “time of sleep paralysis after lemborexant dosing” value (all cases) is reported as ≤ 1 h and the “severity of sleep paralysis” value (all cases, resolved, no discontinuation) is reported as “mild”. For the same molecule, the “changes in laboratory values, vital signs, electrocardiograms, or physical examination findings” value (phase 1 DDI studies) was “no clinically important changes”, the tolerability (phase 1 studies) was “generally well tolerated” and the AEs [1] was 4 (26.7) n (%). The “AEs leading to study discontinuation” value [1] was 0 n (%), the “AEs, Mild” value [1] was 4 (26.7) n (%) and the “AEs, Moderate” value [1] was 0 n (%). For the same molecule, the “AEs, Severe” value [1] was 0 n (%), the Death [1] was 0 n (%) and the SAEs [1] was 0 n (%). The “Treatment‐related AEs” value [1] was 2 (13.3) n (%).
